Laboratory results as given in PubChem BioAssay AID504383 (The Scripps Research Institute Molecular Screening Center, 2011).
Out of some 2,500 compounds screened, about 1,200 (48%) were called active.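 The calls were made as follows: active = mean activation above the low control average plus 3 SD, as set in the primary screen (cut at about 12% in these data); inactive = the rest.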 The set was probably picked from earlier hits. The list shows a part of the results.

Target: Troponin I, cardiac muscle (Homo sapiens) + Troponin T, cardiac muscle (Homo sapiens) + Troponin C, slow skeletal and cardiac muscles (Homo sapiens) (UniProt P19429+P45379+P63316)
Test: cardiac RTF calcium sensitivity activators, confirmation, biochemical, IANBD-TnC fluorescence, triplicate (AID 504383);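 also: 0% = DMSO at 0.472 mM calcium and 100% = DMSO at 2.9 mM calcium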
Conditions: IANBD-labeled cardiac RTF, Ca2+ sensitivity fluorescence; at 7.2 µM; hits give high values; scaled from EC20 to saturating calcium; tested at EC20 calcium, 0.472 mM
Summary of the method: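 Test system: labelled regulated thin filament protein complex. Dosing: single nominal compound dose of 7.2 µM. Benchmarks: EC20 and EC100 calcium wells. Read-out basis: fluorescence gain scaled between EC20 and EC100 calcium controls. Probe or stimulus: submaximal calcium at 0.472 mM (EC20). Technique: fluorescence. Times: 15 min compound exposure, 25 °C.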

activation, inactive:
CCOc1c2ccc(C(=O)NCCc3cccs3)cc2nn1CC 9.3%
Cc1ccsc1C1C=C(c2cccc(Br)c2)Nc2ncnn21 (centres undefined) 1.58%
CCCCN(C(=O)c1ccc2c(c1)OCCO2)c1c(N)n(CCCC)c(=O)[nH]c1=O 3.97%
Cc1cccc2cc3c(N)c(C(=O)N4CCc5ccccc54)sc3nc12 7.08%
COc1ccc(/C=C/C=C2\N=C(SC)SC2=O)cc1 6.95%
O=C1CC(/C=C/c2ccco2)=Nc2ccccc2N1 7.68%
Cn1c2c(c(=O)n(C)c1=O)C(C(F)(F)F)(C(F)(F)F)N=C(CCC1CCCCC1)N2 9.24%
O=C(c1ccccc1C(=O)N1CCN(c2ccccc2)CC1)N1CCN(c2ccccc2)CC1 0.49%
N#C/C(=C\c1ccc(O)c(O)c1)C(=O)NCCCc1ccccc1 4.22%
CC(=O)c1cccc(NC(=S)NC2CCCCC2)c1 8.2%
COc1ccc(/C(O)=C2\C(=O)C(=O)N(Cc3ccco3)C2c2cc(OC)ccc2OC)cc1 (centres undefined) 10.9%
Nc1nc(NCCCN2CCOCC2)nc(Nc2cccc(Cl)c2)c1[N+](=O)[O-] 5.57%
CC1=C(C)CC(C(=O)NNC(=O)c2cccc(Cl)c2)C(C(=O)O)C1 (centres undefined) 10.7%
COc1cc(/C=C2/SC(=S)N(CCC(=O)Nc3ccccc3)C2=O)cc(OC)c1OC 1.16%
CN1C(=O)c2cccc3c(N)ccc(c23)C1=O 5.53%
CCOC(=O)C1CCCN(C2=NC(=O)/C(=C/c3ccc(N(C)C)cc3)S2)C1 (centres undefined) 8.97%
CCCCC1OC2(C)OC(=N)C1(C#N)C(C#N)(C#N)C2c1ccccc1 (centres undefined) 8.3%
COc1ccccc1NS(=O)(=O)c1cc(NC(=O)CCNC(C)=O)ccc1N1CCCCC1 4.68%
CCN(CC)S(=O)(=O)c1ccc2c(c1)nc(CCC(=O)Nc1ccc3c(c1)OCO3)n2C 8.98%
CCOC(=O)c1cc2c(s1)-c1ccccc1CC2 0.58%
CSc1nc2c(c(=O)[nH]c(=O)n2C)n1CCCc1ccccc1 3.83%
N#CC1=C(N)SC(N)=C(C#N)C1c1cccc(O)c1 6.27%
COc1ccccc1Nc1ncc(C(=O)N2CCC(C(N)=O)CC2)c2ccccc12 10.5%
Cc1cc(C)c[n+](-c2[nH]c(=O)sc2/C=N/NC([S-])=Nc2ccccc2)c1 -0.42%
CC(C)(CO)NCC#Cc1ccccc1 5.16%
COc1ccc(O)c(/C=N/c2nc3ccccc3n2C)c1 10.8%
CCCCNc1ccc2c3c(cccc13)C(=O)N(CCCC)C2=O 5.54%
CCN1CCN(Cc2c(O)ccc3c2O/C(=C\c2ccc(C)cc2)C3=O)CC1 5.39%
CN1CCC[C@@H]1CCNC(=O)c1cccc2c1C(=O)c1ccc(N3CCCC3)cc1S2(=O)=O -0.88%
CCOC(=O)Cc1csc(CC(N)=O)n1 4.59%
NC(=O)NNC1=Nc2cccc3cccc1c23 6.47%
CCn1c(O)c(/C=N/N=C/c2ccccc2)c2ccc(C3=NNC(=O)CC3)cc21 10.2%
O=c1[nH]c2cc(C(F)(F)F)ccc2n1-c1cc(C(F)(F)F)ccc1O 8.69%
C[C@H](CO)N1C[C@H](C)[C@@H](CN(C)C(=O)Nc2ccc(F)cc2)Oc2ccc(NS(C)(=O)=O)cc2C1=O 9.89%
O=C(c1cccc(F)c1)N1CCN(C(=O)c2cc(-c3ccc(Cl)cc3Cl)on2)CC1 3.41%
C#CCN1C(=O)S/C(=C/C=C/c2ccc(N(C)C)cc2)C1=O 9.72%
O=C(NC(NC(=S)Nc1ccccc1C(=O)O)C(Cl)(Cl)Cl)c1ccco1 (centres undefined) 5.56%
Cc1ccc(CNc2cccnc2)cc1 1.46%
C/C(=N\NC(=O)c1cc2c(s1)CCC(C)C2)c1ccc[nH]1 (centres undefined) 5.66%
O=c1c(O)c(-c2cccs2)oc2ccc(Cl)cc12 4.87%
C/C(Cn1cnc([N+](=O)[O-])n1)=N\NC(=O)c1cccc(F)c1 8.55%
COc1ccc(NC(=O)Cc2ccccc2)cn1 9.43%
CC(C)C[C@@H](CN=[N+]=[N-])N1CCN(C)CCC1=O -0.6%
CN1CCN(C(=O)c2cc3ccccc3[nH]2)CC1 6.99%
C=CCN1C(=O)/C(=C/c2ccc(O)c(OC)c2)S/C1=N/c1nccs1 5.76%
CC1(C)CC(=O)C(C=Nc2ccc(C(=O)c3ccccc3)cc2N=CC2=C(O)CC(C)(C)CC2=O)=C(O)C1 5.75%
CC(=O)Nc1ccccc1C(=O)C(=O)Nc1ccc(F)c(Cl)c1 7.61%
CN(C)CCNc1ccc2ncn3c4ccc(O)cc4c(=O)c1c23 11.4%
CCN(CC)CC(C(=O)N(CC)CC)P(=O)(c1ccccc1)c1ccccc1 (centres undefined) 6.63%
Cc1oc(-c2ccccc2Cl)nc1CSc1nc2c(c(=O)[nH]1)CCC2 6.98%
COc1ccccc1Nc1nc(N2CCOCC2)nc(N2CCOCC2)n1 7.77%
O=C1OCC/C1=C\c1ccccc1O 3.58%
CCCC1C(c2ccccc2)C(C#N)(C#N)C2(C#N)CC1(N)NC2=O (centres undefined) 10.5%
CN(C)CCOc1ccccc1C(C)(C)C 4.26%
Nc1nc(SCC(=O)Nc2ccc(Cl)cc2)[nH]c(=O)c1-c1ccccc1 5.51%

activation, active:
O=c1nc2c(O)cccn2c2c1c(=O)[nH]c1ccccc12 11.7%
O=C(CCc1ccc(S(=O)(=O)N2CCOCC2)cc1)OCC(=O)c1ccccc1 20.7%
COCCn1c(=NC(=O)/C=C/c2ccccc2)sc2cc(NC(C)=O)ccc21 19.9%
O=C1/C(=C/C=C/c2ccccc2)Oc2c1ccc(O)c2CN1CCN(CCO)CC1 126%
Brc1ccc(-c2cnnc(N3CCCC3)n2)cc1 184%
Cn1c(=O)c2cc(NCc3ccccc3)nnc2n(C)c1=O 13.9%
CS(=O)(=O)N(CC(=O)N/N=C/c1ccco1)c1ccccc1Br 116%
CCC(CC)c1nnc(NC(=O)/C=C/c2ccco2)s1 18.8%
Cc1nnc(N/N=C/c2ccc(O)c([N+](=O)[O-])c2)[nH]c1=O 35.2%
Cc1onc(-c2ccccc2Cl)c1C(=O)N(Cc1ccc(N(C)C)cc1)C(C)C 12%
Cc1ccc(S(=O)(=O)c2cc(C#N)c(=O)[nH]c2N)cc1 23.8%
Cc1cc(C)n(C2CCCCC2OC(=O)CCc2ccccc2)n1 (centres undefined) 35.8%
CC(=O)/C(C=Nc1noc(C)c1Br)=C(\C)O 50.2%
COc1cccc2c1C(=O)c1c(O)c3c(c(O)c1C2=O)CC(O)(C(=O)CO)CC3OC1CC(N(C)C)C(O)C(C)O1 (centres undefined) 211%
COc1ccc(C(=O)/C=C/c2cn(CC(O)CN3CCN(C)CC3)c3ccccc23)cc1OC (centres undefined) 133%
c1ccc(-c2cn3nc4c(nc3n2)CCCC4)cc1 48.2%
Cn1c(=O)cc(N)n(Cc2ccccc2)c1=O 42.5%
Cc1ccc(-n2nc(C)c(=O)c(-c3ccccc3)c2NC(=O)c2cccs2)cc1 11.8%
NC(=O)c1c[nH]c2ccccc12 717%
O=C(COC(=O)Cn1cnc2ccccc21)Nc1cccc2c1C(=O)c1ccccc1C2=O 25.4%
N#C/C(=C\c1ccccn1)c1nc2ccccc2s1 14.5%
CC(=O)Nc1sc(/C(C#N)=C\c2cccc(Cl)c2)nc1-c1ccc(C)cc1 49.1%
Cn1cccc1/C=C1\SC(=S)N(NC(=O)c2ccc(Cl)cc2)C1=O 16.8%
O=C(CNCc1cccs1)Nc1cc(S(=O)(=O)N2CCCC2)ccc1Cl 17.9%
Cc1ccc(-c2ccc(CO)o2)cc1N 92.6%
O=C(Nc1ccc(Cl)c(Cl)c1)Nc1ccc([N+](=O)[O-])cn1 28.5%
CCc1ccc(C(C)NC(=O)c2ncn[nH]2)cc1 (centres undefined) 17.2%
COC(=O)C1=C(C(=O)OC)[C@@H]2Nc3ccccc3[C@@]23C[C@@H](C(=O)OC)N(C(=O)c2cccs2)C3=N1 36.8%
COc1cc(/C=C(\C#N)c2nc3ccccc3[nH]2)cc(OC)c1O 37.9%
Cc1ccc(N2C(=O)C3C(C(=O)c4ccccc4)=NN(c4ccccc4)C3C2=O)cc1 (centres undefined) 29.5%
CN(CC(=O)NCc1ccc(Cl)cc1)S(=O)(=O)c1cccc2cccnc12 12.1%
COCCN1C(=O)N[C@@H](c2cccc(C(F)(F)F)c2)C(C(=O)OC)=C1C 42.1%
C=CCn1c(=O)c(C(=O)NCCNCC)c(O)c2ccccc21 12.4%
COc1ccc(CN2CCN(C(=O)c3ccccc3F)CC2)c(OC)c1OC 44.3%
CCOC(=O)c1c(C)[nH]c(C2=NNC(=NC(C)COC)SC2)c1C (centres undefined) 81%
Cc1cc(/C=C2/C(=O)N(C)C(=S)N2C)ccc1N1CCCC1 106%
CCCC(NC(=O)CCc1c(C)c2cc3c(-c4ccccc4)coc3cc2oc1=O)C(=O)O (centres undefined) 181%
N#CC1=C(N)Oc2ccc3ccc(O)cc3c2C1c1ccsc1 (centres undefined) 31.6%
CC(=O)NN1C(=O)/C(=C\c2ccc(O)cc2)SC1=S 12.5%
